By logP is commonly meant the decadic logarithm of the partition coefficient of the neutral form, usually between octanol and water.

The text below walks through data of ChEMBL document CHEMBL1136762, “Methoxylation of desazadesferrithiocin analogues: enhanced iron clearing efficiency” (J Med Chem, 2003).

The nature of series [1]: Partition coefficient (logP). The class given is physicochemical. The settings on record: octanol/water. In short, it runs like this: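 Shake-flask octanol–water distribution coefficient at pH 7.4 (50 mM TRIS), not corrected for ionization. Quadruplicate samples were shaken overnight with 1-octanol at 22–24 °C and the layers settled 1–2 h before separation. Quantified by UV spectrometry and expressed as the log of the fraction in the octanol layer.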

In series [2] the test system is Monkey. The series is described as follows: Iron clearing activity when administered 150 uM/kg orally to Cebus apella Primates (n = 4) [% stool/% urine = 70/30]. The class given is functional.
For series [3], the system named is Monkey. In words: Iron clearing activity when administered 150 uM/kg orally to Cebus apella Primates (n = 4) [% stool/% urine = 86/14]. The format is functional.
In series [4] the test system is Monkey. The series is described as follows: Iron clearing activity when administered 150 uM/kg orally to Cebus apella Primates (n = 4) [% stool/% urine = 81/19]. The class given is functional.

Regarding `COc1ccc(C2=N[C@@](C)(C(=O)O)CS2)c(O)c1`, the log partition coefficient (logP) in series [1] is -0.7. The same compound showed an Efficiency in the series on Monkey [2] of 24.4%.
Taken in the same sequence, the figures for `O=C(O)[C@H]1CSC(c2ccc(O)cc2O)=N1` were -1.33 and 4.2%.
In the case of `C[C@]1(C(=O)O)CSC(c2ccc(O)cc2O)=N1` [DEFERITRIN], the logP in series [1] is -1.05. Moreover, in the series on Monkey [3], the Efficiency was found to be 13.4%.
In series [1], `CC1(C)SC(c2ccc(O)cc2O)=N[C@H]1C(=O)O` displayed a logP of -0.91. For the same compound, the Efficiency in the series on Monkey [2] was found to be 12.3%.
`COc1ccc(C2=N[C@@H](C(=O)O)CS2)c(O)c1` registered a logP in series [1] of -0.89. In the series on Monkey [4], this compound came in with an Efficiency of 16.2%.
